NR2E3 ag-1: activates human NR2E3 receptor | inhibition of corepressor binding, % at 3.98 µM | CHO-S Gal4-NCOR/VP16-NR2E3 two-hybrid, luciferase | AID 602229 | hit rate 0.35% among 360,000;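 active = inhibition above the mean of all tested compounds plus 3 SD, cut at about 70% in these data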;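 also: 0% = DMSO with NR2E3 transfected cells and 100% = cells lacking NR2E3 construct; higher means lower luciferase signal from less NR2E3 corepressor binding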
Target sequence (Q9Y5X4 whole entry, looked up, the tested form may be a part): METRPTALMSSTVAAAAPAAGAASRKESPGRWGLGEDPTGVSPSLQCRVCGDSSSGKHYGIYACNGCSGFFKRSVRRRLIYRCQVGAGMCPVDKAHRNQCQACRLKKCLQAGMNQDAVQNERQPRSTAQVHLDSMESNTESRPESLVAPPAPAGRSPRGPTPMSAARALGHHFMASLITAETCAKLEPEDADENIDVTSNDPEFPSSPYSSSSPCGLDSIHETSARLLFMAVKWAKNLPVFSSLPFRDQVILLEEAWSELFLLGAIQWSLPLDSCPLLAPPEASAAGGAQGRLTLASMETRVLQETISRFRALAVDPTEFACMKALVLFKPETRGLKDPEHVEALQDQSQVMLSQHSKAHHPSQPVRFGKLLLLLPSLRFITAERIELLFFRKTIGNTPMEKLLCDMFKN
SKN-1 block: C. elegans SKN-1 inhibition. C. elegans VP596 Pgst-4::GFP/RFP ratio, acrylamide-induced, 24 h. inhibition, % at 21.8 µM. hit rate 0.49% among 360,000. AID 624304;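 active = interference check ratio from 0.5 to 1.5 plus GFP to RFP signal ratio inhibition reaching or exceeding a fixed threshold, cut at about 30% in these data, passing the limit was not always enough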
MT1-MMP act inh: inhibitors of human MT1-MMP activation | AID 651647 | hit rate 0.061% among 360,000 | GFP/RFP ratio change, % at 20 µM | HT1080 RFP-PRO-GFP cells, GFP/RFP ratio fluorescence, overnight; percent of plate control window, DMSO zero | P50281;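 active = GFP/RFP ratio change of at least 30% with cell ATP level not reduced by more than half and red fluorescence within 50% of control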
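Material – HT1080 RFP-PRO-GFP cells · Control set – DMSO wells and RFP-L50D-GFP cells · Incubation – overnight cell settling, then overnight compound exposure, 37 °C, 5% CO2 · Compound dosing – single-point 20 µM compound, 1% DMSO · Read-out – GFP/RFP fluorescence ratio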
NR1D1 modulator: modulators of human Rev-erb alpha DNA binding. P20393. Rev-erbα–FITC-DNA binding, fluorescence polarization, 90 min. activity, % at 10 µM. hit rate 0.79% among 370,000;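 active = activity above about 14%, limit read from the data; passing the limit was not always enough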;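 also: 0% = DMSO wells with 35 nM protein and 100% = DMSO wells with 750 nM protein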
PG9 Ab binder: PG9 antibody binding by small molecule. TR-FRET gp120-PG9 antibody binding. inhibition, % at 6.7 µM. hit rate 0.43% among 360,000; in the data active = inhibition above about 8.5%
NR2E3 ag-2: NR2E3 (human) agonism; GST-NR2E3/biotin-RetCOR TR-FRET, 1536-well; inhibition of corepressor binding, % at 4.78 µM; hit rate 0.12% among 320,000;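 active = percent inhibition above the cutoff of mean plus 3 SD of all tested compounds, set per screening campaign, cut at about 20% in these data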;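 also: 0% = DMSO wells and 100% = biotin wells as full block of FRET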
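Material: NR2E3–RetCOR corepressor complex | Quantity: 1.35 nM GST-tagged NR2E3 final | Schedule: 5 h at 4 °C | Replication: Singlicate compound wells | Reagent: RetCOR corepressor, biotinylated, 7 nM | Controls: Biotin wells as high control, 0.6% DMSO wells as low control | Signal: TR-FRET, Eu(K)-anti-GST donor, streptavidin-D2 acceptor, ex 340, em 617/671 nm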
PG9 binder conf: confirmation of small molecules binding HIV-1 gp120 antibody PG9; inhibition, % at 6.7 µM; AID 651571; TR-FRET PG9 antibody binding, biochemical; hit rate 90% among 1,500; shares compounds with PG9 Ab binder; in the data active = inhibition above about 9%
PGV04 Ab binding: binds control antibody PGV04 in PG9 binder counter-screen; TR-FRET PGV04 antibody-gp120 binding, biochemical; shares compounds with PG9 Ab binder; hit rate 95% among 1,500; inhibition, % at 6.7 µM; in the data active = inhibition above about 9.5%
NR1D1 mod conf: confirmation of modulators of human Rev-erb alpha DNA binding | activation, % at 25 µM | Rev-erb alpha FITC-DNA binding, fluorescence polarization, 90 min | shares compounds with NR1D1 modulator | hit rate 61% among 3,000 | AID 1259319;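 active = activation at or above a set limit, or at least 3 SD above the negative control mean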;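 also: 0% = 35 nM protein with DMSO and 100% = 750 nM protein high control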
RORg DNA counter: RORgamma DNA-binding activity, dose-response counter-screen. shares compounds with NR1D1 modulator. purified RORgamma protein-FITC-DNA binding, fluorescence polarization. IC50, µM. hit rate 8% among 910. AID 1259320;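 active = Compounds whose fitted half-maximal concentration for disrupting protein-DNA binding is below 10 micromolar; the record names Rev-erb in its text, so the target is in doubt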
* = called active by the depositor. In the library only some 1.9% were active in any assay of this set; here they are far more common.

Results for COc1ccc(-n2nc3c(N4CCC(C(=O)NCc5cccc(C)c5)CC4)nnc(C)c3c2C)cc1 ?
NR2E3 ag-1: 0; SKN-1 block: 19; MT1-MMP act inh: -1; NR1D1 modulator: 5; PG9 Ab binder: -4; NR2E3 ag-2: -70

How did CCCn1c(=O)c(-c2nc3ccccc3[nH]2)c(O)c2ccccc21 do in these assays?
NR2E3 ag-1: 16; SKN-1 block: 7; MT1-MMP act inh: -2; NR1D1 modulator: 26*; PG9 Ab binder: 50*; NR2E3 ag-2: 0; PG9 binder conf: 62*; PGV04 Ab binding: 71*; NR1D1 mod conf: -4

How did Cc1cc(NC(=O)CSc2nc3ccccc3c(=O)n2Cc2ccc(F)cc2)no1 do in these assays?
NR2E3 ag-1: -26; SKN-1 block: 32*; MT1-MMP act inh: -4; NR1D1 modulator: 52*; PG9 Ab binder: 42*; NR2E3 ag-2: -1; PG9 binder conf: 62*; PGV04 Ab binding: 65*; NR1D1 mod conf: 26*

Results for O=C(CSc1ncnc2ccccc12)Nc1cccc(S(=O)(=O)N2CCOCC2)c1 ?
NR2E3 ag-1: -11; SKN-1 block: -1; MT1-MMP act inh: -8; NR1D1 modulator: 0; PG9 Ab binder: -3; NR2E3 ag-2: 2

Results for O=C(CN1CCCCC1)Nc1c2c(nc3ccccc13)N(c1ccccc1)CC2 ?
NR2E3 ag-1: 6; SKN-1 block: 9; MT1-MMP act inh: -3; NR1D1 modulator: 109*; PG9 Ab binder: 48*; NR2E3 ag-2: -11; PG9 binder conf: 72*; PGV04 Ab binding: 79*; NR1D1 mod conf: 75*; RORg DNA counter: >40

How did Nc1[nH]c(C(=O)c2ccc(Br)cc2)c(-c2ccncc2)c1C(=O)NCCc1c[nH]c2ccccc12 do in these assays?
NR1D1 modulator: 13; PG9 Ab binder: 1

What do the screens show for `Cc1cccc2cc(C#N)c(SCC(=O)Nc3ccccc3N3CCOCC3)nc12`?
NR2E3 ag-1: -15; SKN-1 block: 13; MT1-MMP act inh: -44; NR1D1 modulator: 48*; PG9 Ab binder: 17*; NR2E3 ag-2: 5; PG9 binder conf: 17*; PGV04 Ab binding: 39*; NR1D1 mod conf: 44*; RORg DNA counter: >40

Results for COc1ccccc1NC(=O)CSc1nc2ccccc2c(=O)n1C ?
NR2E3 ag-1: 16; SKN-1 block: 13; MT1-MMP act inh: -2; NR1D1 modulator: -1; PG9 Ab binder: -2; NR2E3 ag-2: 6

What do the screens show for `CCOC(=O)/C(=C\Nc1cccc(OCc2ccccc2)c1)NC(=O)c1ccccc1`?
NR1D1 modulator: -7; PG9 Ab binder: -2

What do the screens show for `Cc1cc(NC(=O)CSc2nc3c(C)cccc3cc2C#N)no1`?
NR2E3 ag-1: -27; SKN-1 block: -2; MT1-MMP act inh: -46; NR1D1 modulator: 83*; PG9 Ab binder: 27*; NR2E3 ag-2: -38; PG9 binder conf: 43*; PGV04 Ab binding: 72*; NR1D1 mod conf: 53*; RORg DNA counter: >40

What do the screens show for `CC1(C)Cc2c(c(N3CCOCC3)nc3sc4c(NCCN5CCOCC5)nnnc4c23)CS1`?
NR2E3 ag-1: -1; SKN-1 block: -11; MT1-MMP act inh: -7; NR1D1 modulator: 4; PG9 Ab binder: -1; NR2E3 ag-2: 2

How did Cc1cc(C(=O)O/N=C(\N)c2ccc(C(C)(C)C)cc2)no1 do in these assays?
NR2E3 ag-1: -35; SKN-1 block: -13; MT1-MMP act inh: 2; NR1D1 modulator: 4; PG9 Ab binder: -1; NR2E3 ag-2: 6

Results for CC/C=C(\C(=O)N[C@@H]1C(=O)N2C(C(=O)OCOC(=O)C(C)(C)C)=C(COC(N)=O)CS[C@H]12)c1csc(N)n1 ?
NR1D1 modulator: -4
